Assay results of several laboratories.
Organism: Severe acute respiratory syndrome coronavirus 2

CN1CCN(C2=Nc3ccccc3Oc3ccc(Cl)cc32)CC1  IC50 (viral replication, inhibitor; Vero C1008): 11.5 µM
Cn1cnc(Cn2c(=O)[nH]/c(=N\c3cc4cn(C)nc4cc3Cl)n(Cc3cc(F)c(F)cc3F)c2=O)n1  EC50 (viral replication, inhibitor, qPCR; 48 h): 0.023 µM
COc1ccc(C[C@@H]2c3cc(Oc4cc(C[C@@H]5c6cc(O)c(OC)cc6CCN5C)ccc4O)c(OC)cc3CCN2C)cc1  inhibition (cytopathic effect, inhibitor; Vero C1008; 50 µM): 66.7%
Cn1c(C(=O)Nc2ccc3c(c2)OCCO3)cc2c(=O)n3ccccc3nc21  inhibition (viral replication; Vero; 10 µM): 91.8%
N#C[C@@]1(c2ccc3c(N)ncnn23)O[C@H](CO)[C@@H](O)[C@H]1O  EC90 (viral replication, inhibitor, qPCR; Vero C1008; 48 h): 0.77 µM
CCN(CCO)CCCC(C)Nc1ccnc2cc(Cl)ccc12 (centres unmarked)  IC50 (viral replication, inhibitor; Huh-7): > 2 µM
CCC(CC)COC(=O)[C@H](C)N[P@](=O)(OC[C@H]1O[C@@](C#N)(c2ccc3c(N)ncnn23)[C@H](O)[C@@H]1O)Oc1ccccc1  inhibition (viral replication; Vero; 1 µM): 95.2%
CCCCCCCCCCCCCCCCOCCCOP(=O)(O)OC[C@H]1O[C@@](C#N)(c2ccc3c(N)ncnn23)[C@H](O)[C@@H]1O  EC50 (viral replication, inhibitor, qPCR; Vero C1008): 0.63 µM
CCCN(CCC)CCc1ccc(OC)c(OCCc2ccccc2)c1  IC50 (viral replication, inhibitor; A549-ACE2): 1.41 µM
CN[C@@H](C)C(=O)N[C@H]1CN(C(=O)CC(C)C)CC[C@H]2CC[C@@H](C(=O)NC(c3ccccc3)c3ccccc3)N2C1=O  inhibition (viral replication, inhibitor; Vero C1008; 1 µM): 54%
CC(C)=CCc1c(O)ccc(C(=O)/C=C/c2ccc(O)cc2)c1O  inhibition (cytopathic effect; Vero C1008; 6.25 µM): 0%
CCCCCCCCCCCCCCCCCCOC[C@H](COP(=O)(O)OC[C@H]1O[C@@](C#N)(c2ccc3c(N)ncnn23)[C@H](O)[C@@H]1O)OCc1ccccc1  EC50 (viral replication, inhibitor, qPCR; Vero C1008): 0.14 µM
Fc1ccc(C(OCCN2CCN(CCCc3ccccc3)CC2)c2ccc(F)cc2)cc1  IC50 (viral replication, inhibitor; A549-ACE2): 6.03 µM
CC(C)[C@H]1CC[C@H](C(=O)N[C@H](Cc2ccccc2)C(=O)O)CC1  IC50 (viral replication, inhibitor; Huh-7): > 2 µM
Cc1ccc(NC(=O)c2cc3c(=O)n4cccc(C)c4nc3n2C)cc1Cl  inhibition (viral replication; Vero; 10 nM): 25.8%
CN(CCCN1c2ccccc2CCc2ccccc21)CC(=O)c1ccc(Cl)cc1  IC50 (viral replication, inhibitor; A549-ACE2): 7.76 µM
Cc1cccn2c(=O)c3cc(C(=O)Nc4ccc(N(C)C)cc4)n(C)c3nc12  inhibition (viral replication; Vero; 10 nM): 7.3%
CN(Cc1cc(Br)cc(Br)c1N)C1CCCCC1  IC50 (viral replication; Vero C1008): 2.82 µM
CCCCCN(C(=O)NC)c1ccc2nc(CCCC)n(Cc3ccc(NC(=O)c4c(Cl)ccc(Cl)c4C(=O)O)cc3)c2c1  inhibition (viral replication, inhibitor; Vero C1008; 1 µM): 44.5%
O=C(O[C@@H]1Cc2c(O)cc(O)cc2O[C@@H]1c1cc(O)c(O)c(O)c1)c1cc(O)c(O)c(O)c1  inhibition (cytopathic effect, inhibitor; Vero C1008; 3.125 µM): 0%
CCC(CC)COC(=O)[C@H](C)N[P@](=O)(OC[C@H]1O[C@@](C#N)(c2ccc3c(N)ncnn23)[C@H](O)[C@@H]1O)Oc1ccccc1  IC50 (viral replication, inhibitor; Huh-7): 0.006 µM
C=C[C@@](C)(/C=C/c1ccc(O)cc1)CCC=C(C)C  inhibition (cytopathic effect; Vero C1008; 3.125 µM): 0%
Cc1cc(C)c(N(C)CC(=O)Nc2nc(-c3ccccn3)c[nH]2)c(C)c1  inhibition (viral replication, inhibitor; Vero C1008; 1 µM): 50.7%
O=C(/C=C/c1ccc(O)c(O)c1/C=C/c1ccc(O)c(O)c1)O[C@H](Cc1ccc(O)c(O)c1)C(=O)O  inhibition (cytopathic effect, inhibitor; Vero C1008; 0.7812 µM): 0%
CCC(CC)COC(=O)[C@H](C)N[P@](=O)(OC[C@H]1O[C@@](C#N)(c2ccc3c(N)ncnn23)[C@H](O)[C@@H]1O)Oc1ccccc1  EC90 (viral replication, inhibitor, qPCR; Vero C1008; 48 h): 7.05 µM
CN(C)CCC=C1c2ccccc2CCc2ccccc21  IC50 (viral replication; Vero C1008): 2.82 µM
COc1ccc(CCN(C)CCCC(C#N)(c2ccc(OC)c(OC)c2)C(C)C)cc1OC (centres unmarked)  IC50 (viral replication, inhibitor; Huh-7): 0.534 µM
[2H]C([2H])([2H])n1cc2cc(/N=c3\[nH]c(=O)n(Cc4ncn(C)n4)c(=O)n3Cc3cc(F)c(F)cc3F)c(Cl)cc2n1  EC50 (viral replication, inhibitor, qPCR; 48 h): 0.018 µM
C=C1[C@H](CO)[C@@H](O)C[C@@H]1n1cnc2c(=O)[nH]c(N)nc21  IC50 (viral replication, inhibitor; Huh-7): 0.042 µM
CCN(CC)CCCC(C)Nc1ccnc2cc(Cl)ccc12 (centres unmarked)  IC50 (viral replication, inhibitor; Vero C1008): 1.38 µM
CN(CCc1ccc(Cl)c(Cl)c1)CCN1CCCC1  IC50 (viral replication, inhibitor; A549-ACE2): 1.48 µM
CCCCCCCCCCCCCCCCCCOCCOP(=O)(O)OC[C@H]1O[C@@](C#N)(c2ccc3c(N)ncnn23)[C@H](O)[C@@H]1O  EC90 (viral replication, inhibitor, qPCR; Vero C1008; 48 h): 0.33 µM
Cc1cc2c(cc1C(=O)Oc1ccc(C(=O)O)cc1)C(C)(C)CCC2(C)C  inhibition (viral replication, inhibitor; Vero C1008; 1 µM): 49.8%
CCC(C)(C)C(=O)O[C@H]1C[C@@H](C)C=C2C=C[C@H](C)[C@H](CC[C@@H]3C[C@@H](O)CC(=O)O3)[C@H]21  IC50 (viral replication, inhibitor; Huh-7): > 2 µM
Cn1c(C(=O)Nc2ccc(Cl)cc2)cc2c(=O)n3ccccc3nc21  inhibition (viral replication; Vero; 1 nM): 5.41%
CCN(C(C)=O)c1cccc(-c2ccnc3c(C#N)cnn23)c1  inhibition (viral replication, inhibitor; Vero C1008; 1 µM): 42.1%
Cc1cc(NC(=O)c2cc3c(=O)n4cccc(C)c4nc3n2C)ccc1Br  inhibition (viral replication; Vero; 1 µM): 74.7%
CCC(CC)COC(=O)[C@H](C)N[P@](=O)(OC[C@H]1O[C@@](C#N)(c2ccc3c(N)ncnn23)[C@H](O)[C@@H]1O)Oc1ccccc1  EC50 (viral replication, inhibitor; Vero C1008): < 100 µM
O=C(Nc1ccccc1F)c1cc2c(=O)n3ccccc3nc2n1Cc1ccccc1  inhibition (viral replication; Vero; 1 nM): 12.3%
CN(C)CCCN1c2ccccc2Sc2ccc(Cl)cc21  IC50 (viral replication; Vero C1008): 0.282 µM
CCOC(=O)c1ncc2[nH]c3cccc(OC(C)C)c3c2c1C  inhibition (viral replication, inhibitor; Vero C1008; 1 µM): 40.6%
